Test results from ChEMBL document CHEMBL2434891, “Design, synthesis, and in vitro cancer cell growth inhibition evaluation and antimalarial testing of trioxanes installed in cyclic 2-enoate substructures” (Eur J Med Chem, 2013).
In brackets after ≈: the same amount, converted by molar mass.

Legend:
[1] = tested on: DU-145; assay: Cytotoxicity against human DU145 cells after 72 hrs by SRB assay; format: functional; conditions: DU-145, 72 h
[2] = tested on: MKN-28; assay: Cytotoxicity against human MKN28 cells after 72 hrs by SRB assay; format: functional; conditions: MKN-28, 72 h
[3] = Cytotoxicity against human MKN1 cells after 72 hrs by SRB assay; format: functional; conditions: MKN-1, 72 h
[4] = Cytotoxicity against human RXF631L cells after 72 hrs by SRB assay; format: functional; conditions: RXF 631, 72 h
[5] = tested on: DMS-273; assay: Cytotoxicity against human DMS273 cells after 72 hrs by SRB assay; format: functional; conditions: DMS-273, 72 h
[6] = tested on: NCI-H460; assay: Cytotoxicity against human NCI-H460 cells after 72 hrs by SRB assay; format: functional; conditions: NCI-H460, 72 h
[7] = tested on: NCI-H226; assay: Cytotoxicity against human NCI-H226 cells after 72 hrs by SRB assay; format: functional; conditions: NCI-H226, 72 h
[8] = tested on: HCT-116; assay: Cytotoxicity against human HCT116 cells after 72 hrs by SRB assay; format: functional, cell-based; conditions: HCT-116, 72 h
Method in brief: (§1)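 Adherent cells grown at 37 °C and 5% CO2. Seeded at 1×10^4/well 24 h before dosing, then 72 h at 10–0.01 µg/mL final. Fixed with cold 50% TCA, stained with 0.4% SRB, dye extracted in 10 mM Tris, read at 540 nm.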

[9] = tested on: HCT-15; assay: Cytotoxicity against human HCT15 cells after 72 hrs by SRB assay; format: functional; conditions: HCT-15, 72 h
[10] = tested on: U-251; assay: Cytotoxicity against human U251 cells after 72 hrs by SRB assay; format: functional; conditions: U-251, 72 h
[11] = tested on: MDA-MB-231; assay: Cytotoxicity against human MDA-MB-231 cells after 72 hrs by SRB assay; format: functional; conditions: MDA-MB-231, 72 h
[12] = Cytotoxicity against human HBC4 cells after 72 hrs by SRB assay; format: functional; conditions: HBC4, 72 h
[13] = tested on: L6; assay: Cytotoxicity against rat L6 cells after 70 hrs by alamar blue assay; conditions: L6, 70 h
[14] = tested on: Plasmodium falciparum; assay: Antimalarial activity against erythrocytic stage of Plasmodium falciparum NF54 infected in RBC after 48 hrs by [3H]-hypoxanthine incorporation assay; format: functional, organism-based
[15] = tested on: BALB/3T3; assay: Cytotoxicity against mouse BALB/3T3 cells after 72 hrs by SRB assay; format: cell-based; conditions: BALB/3T3, 72 h
Method in brief: as §1, with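 “CO2. A549 and HCT116 were in RPMI 1640/OptiMEM (50:50) with 5% FBS; BALB/3T3 in Dulbecco medium with 10% FBS and pyruvate.” for “CO2.”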

[16] = read-out: LC50 (the source's name)
[17] = read-out: pLC50 (the source's name) (converted)

## COc1ccc(C2O[C@]34CC(c5cccc(OC)c5)OC(=O)C3=C[C@@]2(C)OO4)cc1 (stereo not given in full)
[1]
  TGI: 31 µM
[1]; read-out: GI50
  GI50: 16 µM
[1]; [16]
  CC50: 57 µM
[2]
  TGI: 36 µM
[2]; read-out: GI50
  GI50: 11 µM
[2]; [16]
  CC50: 100 µM
[3]
  TGI: 4.4 µM
[3]; read-out: GI50
  GI50: 2.1 µM
[3]; [16]
  CC50: 9.1 µM
[4]
  TGI: 31 µM
[4]; read-out: GI50
  GI50: 17 µM
[4]; [16]
  CC50: 59 µM
[5]
  TGI: 27 µM
[5]; read-out: GI50
  GI50: 10 µM
[5]; [16]
  CC50: 74 µM
[6]
  TGI: 41 µM
[6]; read-out: GI50
  GI50: 20 µM
[6]; [16]
  CC50: 82 µM
[7]
  TGI: 40 µM
[7]; read-out: GI50
  GI50: 18 µM
[7]; [16]
  CC50: 92 µM
[8]
  TGI: 13 µM
[8]; read-out: GI50
  GI50: 3.4 µM
[8]; [16]
  CC50: 70 µM
[9]
  TGI: 17 µM
[9]; read-out: GI50
  GI50: 3.7 µM
[9]; [16]
  CC50: 100 µM
[10]
  TGI: 33 µM
[10]; read-out: GI50
  GI50: 16 µM
[10]; [16]
  CC50: 68 µM
[11]
  TGI: 18 µM
[11]; read-out: GI50
  GI50: 5.4 µM
[11]; [16]
  CC50: 51 µM
[12]
  TGI: 13 µM
[12]; read-out: GI50
  GI50: 3.7 µM
[12]; [16]
  CC50: 38 µM

## COc1ccc(C2O[C@]34CC(c5cccc(Cl)c5)OC(=O)C3=C[C@@]2(C)OO4)cc1 (stereo not given in full)
[13]
  IC50: 0.46 µg/mL (≈ 1.11 µM)
[14]
  IC50: 1.38 µg/mL (≈ 3.33 µM)
[15]
  IC50: 8.97 µM
[1]
  TGI: 29 µM
[1]; read-out: GI50
  GI50: 15 µM
[1]; [16]
  CC50: 54 µM
[1]; read-out: pGI50 (converted)
  GI50: 16.6 µM
[1]; [17]
  CC50: 56.2 µM
[2]
  TGI: 40 µM
[2]; read-out: GI50
  GI50: 14 µM
[2]; [16]
  CC50: 100 µM
[2]; read-out: pGI50 (converted)
  GI50: 11 µM
[2]; read-out: pLC50 (converted)
  CC50: > 100 µM
[3]
  TGI: 17 µM
[3]; read-out: GI50
  GI50: 4.5 µM
[3]; [16]
  CC50: 49 µM
[3]; read-out: pGI50 (converted)
  GI50: 2.09 µM
[3]; [17]
  CC50: 9.12 µM
[4]
  TGI: 30 µM
[4]; read-out: GI50
  GI50: 16 µM
[4]; [16]
  CC50: 56 µM
[4]; read-out: pGI50 (converted)
  GI50: 16.6 µM
[4]; [17]
  CC50: 58.9 µM
[5]
  TGI: 31 µM
[5]; read-out: GI50
  GI50: 14 µM
[5]; [16]
  CC50: 69 µM
[5]; read-out: pGI50 (converted)
  GI50: 10.2 µM
[5]; [17]
  CC50: 74.1 µM
[6]
  TGI: 38 µM
[6]; read-out: GI50
  GI50: 19 µM
[6]; [16]
  CC50: 77 µM
[6]; read-out: pGI50 (converted)
  GI50: 20 µM
[6]; [17]
  CC50: 81.3 µM
[7]
  TGI: 48 µM
[7]; read-out: GI50
  GI50: 20 µM
[7]; [16]
  CC50: 100 µM
[7]; read-out: pGI50 (converted)
  GI50: 17.8 µM
[7]; [17]
  CC50: 91.2 µM
[8]
  IC50: 7.67 µM
  TGI: 20 µM
[8]; read-out: GI50
  GI50: 4.1 µM
[8]; [16]
  CC50: 100 µM
[8]; read-out: pGI50 (converted)
  GI50: 3.39 µM
[8]; [17]
  CC50: 70.8 µM
[9]
  TGI: 24 µM
[9]; read-out: GI50
  GI50: 4.4 µM
[9]; [16]
  CC50: 100 µM
[9]; read-out: pGI50 (converted)
  GI50: 3.72 µM
[9]; read-out: pLC50 (converted)
  CC50: > 100 µM
[10]
  TGI: 36 µM
[10]; read-out: GI50
  GI50: 18 µM
[10]; [16]
  CC50: 73 µM
[10]; read-out: pGI50 (converted)
  GI50: 15.8 µM
[10]; [17]
  CC50: 69.2 µM
[11]
  TGI: 26 µM
[11]; read-out: GI50
  GI50: 12 µM
[11]; [16]
  CC50: 58 µM
[11]; read-out: pGI50 (converted)
  GI50: 5.37 µM
[11]; [17]
  CC50: 51.3 µM
[12]
  TGI: 24 µM
[12]; read-out: GI50
  GI50: 11 µM
[12]; [16]
  CC50: 54 µM
[12]; read-out: pGI50 (converted)
  GI50: 3.72 µM
[12]; [17]
  CC50: 38 µM
